# Measurements pooled from the literature.
# Protocols differ between the studies behind these lines.
# ABL1: Tyrosine-protein kinase ABL1 (ABL1, Homo sapiens, UniProt P00519)
# ABL1 M351T: Tyrosine-protein kinase ABL1 (ABL1, Homo sapiens, UniProt P00519, M351T)
# ABL1 Y253F: Tyrosine-protein kinase ABL1 (ABL1, Homo sapiens, UniProt P00519, Y253F)
# ABL1 Q252H phosphorylated: Tyrosine-protein kinase ABL1, phosphorylated (ABL1, Homo sapiens, UniProt P00519, Q252H)
Structure (SMILES),target,observed,action,method,tested at,quantity,value
[2H]c1cc(C)c(NC(=O)c2cnc(Nc3cc(N4CC[C@@H](N)C4)nc(C)n3)s2)c(Cl)c1,ABL1,enzyme activity,inhibitor,,1 nM,inhibition,86%
COc1ccc2oc(-c3ccc4nc(N)oc4c3)c/c(=N\c3ccccc3NC(=O)CCN)c2c1,ABL1 M351T,cell-free assay,,,1 µM,remaining signal,100%
Cc1ccc(NC(=O)c2ccnc(C(F)(F)F)c2)cc1-c1cc(OCCO)nc(N2CCOCC2)c1,ABL1 Y253F,binding,,,1 µM,remaining binding,100%
Cc1nc(Nc2ncc(C(=O)Nc3c(C)cccc3Cl)s2)cc(N2CCCCC2)n1,ABL1,enzyme activity,inhibitor,,1 nM,inhibition,65%
CO[C@@H]1[C@H](N(C)C(=O)c2ccccc2)C[C@H]2O[C@]1(C)n1c3ccccc3c3c4c(c5c6ccccc6n2c5c31)C(=O)NC4,"Tyrosine-protein kinase ABL1, phosphorylated (ABL1, Homo sapiens, UniProt P00519, M351T)",enzyme activity,inhibitor,,1 µM,inhibition,13%
N#Cc1ccc(NC(=O)Nc2ccccc2)cc1,"Tyrosine-protein kinase ABL1, non-phosphorylated (ABL1, Homo sapiens, UniProt P00519)",cell-free assay,,competition with immobilised ligand,25 µM,remaining binding,83%
Cc1nc(Nc2ncc(C(=O)Nc3c(C)cccc3Cl)s2)cc(N2CC[C@H](O)C2)n1,ABL1,enzyme activity,inhibitor,,1 nM,inhibition,86%
C[C@H]1CC[C@H](n2c3cnccc3c3cnc(Nc4ccc5c(n4)CCN(C(=O)CO)C5)nc32)CC1,"Tyrosine-protein kinase ABL1, phosphorylated (ABL1, Homo sapiens, UniProt P00519)",binding,,competition with immobilised ligand,1 µM,remaining binding,100%
C#Cc1cc(-c2cc(Nc3nc(N[C@@H](C)c4ccc(F)cn4)ncc3Cl)n[nH]2)ccc1C=O,"Tyrosine-protein kinase ABL1 (ABL1, Homo sapiens, UniProt P00519, H396P)",enzyme activity,inhibitor,,0.2 µM,inhibition,16.6%
CN1CCN(C(=O)c2ccc(NC(=O)Nc3ccc(N(C)c4ccnc(Nc5ccc(CS(C)(=O)=O)cc5)n4)cc3)cc2)CC1,ABL1 Y253F,binding,,,1 µM,remaining binding,20%
Cc1nc(Nc2ncc(C(=O)Nc3c(C)cccc3Cl)s2)cc(N2CC[C@H](N)C2)n1,ABL1,enzyme activity,inhibitor,,1 nM,inhibition,92%
COc1ccc2[nH]c3c4[nH]c5ccc(OC)cc5c4c4c(c3c2c1)C(=O)NC4=O,ABL1 M351T,binding,,,1 µM,remaining binding,68%
[2H]c1cc(C)c(NC(=O)c2cnc(Nc3cc(N4CC[C@@H](O)C4)nc(C)n3)s2)c(Cl)c1,ABL1,enzyme activity,inhibitor,,1 nM,inhibition,87%
CCCCC(=O)Nc1ccc(-c2ccc3ncn(CCC)c(=O)c3c2)cn1,ABL1 Q252H phosphorylated,binding,,competition with immobilised ligand,0.5 µM,remaining binding,99%
CC#CC(=O)N1CCC[C@H]1c1nc(-c2ccc(C(=O)Nc3ccccn3)cc2)c2c(N)nccn12,ABL1 Q252H phosphorylated,enzyme activity,inhibitor,,1 µM,inhibition,39%
C1=C/COCc2cc(ccc2OCCN2CCCC2)Nc2nccc(n2)-c2cccc(c2)COC/1,"Tyrosine-protein kinase ABL1 (ABL1, Homo sapiens, UniProt P00519, E255K)",binding,,,0.1 µM,remaining binding,23%
[2H]c1cc(C)c(NC(=O)c2cnc(Nc3cc(N4CCCCC4)nc(C)n3)s2)c(Cl)c1,ABL1,enzyme activity,inhibitor,,1 nM,inhibition,96%
C=CC(=O)N1CCC([C@@H]2CCNc3c(C(N)=O)c(-c4ccc(Oc5ccccc5)cc4)nn32)CC1,"Tyrosine-protein kinase ABL1, phosphorylated (ABL1, Homo sapiens, UniProt P00519, F317I)",enzyme activity,inhibitor,,1 µM,inhibition,27%
